Calls of active or inactive are those of the source. The rule behind the calls is not given here. Where a SMILES comes first, the peptide text is derived from it. [ ]: non-standard residue; d: D form. Arg(Me) = CNC(=N)NCCC[C@H](N)C(=O)O; azaGly = NNC(=O)O
Tests used:
[1] = Stability of the compound in aqueous solution assessed as residual ratio at pH 5 up to 2 weeks by HPLC analysis relative to initial level; type: physicochemical
In short: (§1)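 Peptides in aqueous solution at pH 1.2 (JP1, containing 10% acetonitrile), 3, 5 or 7 were kept in the dark at 37 °C for up to 2 weeks. Peptide remaining was quantified from HPLC peak area, with detection at 230–280 nm. The residual ratio (stability index) was expressed relative to the time-0 amount, taken as 100%.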

[2] = Total clearance in Sprague-Dawley rat at 1 mg/kg, iv after 24 hrs by LC-MS/MS analysis; type: ADME, organism-based; parameters: dose 1 mg/kg, route intravenous; conditions: in vivo
In short: (§2)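 Male Crl:CD(SD) rats (3 per group) got a single intravenous dose of 1 mg/kg. Blood was drawn at 5, 10, 15 and 30 min and at 1, 2, 4, 8 and 24 h. Plasma proteins were removed with 0.2% formic acid/methanol and acetonitrile, and the supernatant was treated with 0.4% formic acid. Peptide was quantified by LC-MS. Noncompartmental parameters were derived per rat, reported as mean ± SD (n = 3).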

[3] = Stability of the compound in aqueous solution assessed as residual ratio at pH 3 up to 1 week by HPLC analysis relative to initial level; type: physicochemical; in short: as §1
[4] = molecular target: T1, KiSS-1 receptor (Homo sapiens, UniProt Q969F8); assay: Agonist activity at human KISS1R transfected in CHO cells assessed as intracellular calcium flux after 24 hrs by functional FLIPR assay; type: cell-based
T1 sequence (Q969F8 whole entry): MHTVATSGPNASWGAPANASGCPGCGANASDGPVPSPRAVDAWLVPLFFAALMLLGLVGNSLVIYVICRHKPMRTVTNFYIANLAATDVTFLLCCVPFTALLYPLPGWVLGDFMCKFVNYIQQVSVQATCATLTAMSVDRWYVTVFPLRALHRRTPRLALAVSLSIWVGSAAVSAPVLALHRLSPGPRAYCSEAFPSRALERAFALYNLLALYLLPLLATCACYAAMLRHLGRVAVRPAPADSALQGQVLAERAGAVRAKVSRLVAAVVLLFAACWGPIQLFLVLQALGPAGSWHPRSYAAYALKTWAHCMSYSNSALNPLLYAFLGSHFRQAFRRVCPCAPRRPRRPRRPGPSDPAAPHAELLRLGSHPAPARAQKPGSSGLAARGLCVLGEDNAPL
In short: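 CHO cells stably expressing human KISS1R were seeded at 15 000 cells/mL, cultured 24 h, then loaded with fluo-3 for 1 h at 37 °C in HBSS/HEPES (pH 7.4) with probenecid and FBS. Cells were washed in HBSS with 2.5 mM probenecid. Peptides came from 1 mM DMSO stocks diluted in buffer containing probenecid, 0.2% BSA and 0.1% CHAPS. Fluorescence was recorded on FLIPR for 3 min; peak counts over 0–180 s gave agonist activity.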

[5] = molecular target: T1, KiSS-1 receptor; assay: Displacement of radioligand from human KISS1R transfected in CHO cells; type: cell-based
In short: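 Binding used membrane fractions prepared from CHO cells expressing recombinant human KISS1R.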

[6] = Bioavailability in Sprague-Dawley rat at 1 mg/kg, sc after 24 hrs by LC-MS/MS analysis; type: ADME, organism-based; conditions: in vivo
In short: (§3)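 Single subcutaneous dose of 1 mg/kg in male Crl:CD(SD) rats, n = 3 per group. Blood was sampled from 5 min to 24 h (5, 10, 15, 30 min; 1, 2, 4, 8, 24 h). Plasma was deproteinized with formic acid/methanol and acetonitrile, and peptide levels were measured by LC-MS. Noncompartmental analysis per animal gave Cmax, Tmax, AUC0-24h, MRT and BA; values are mean ± SD (n = 3).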

[7] = system: Rattus norvegicus; assay: Testosterone-suppressive activity in Crl:CD(SD) rat assessed as plasma testosterone level below the limit of detection at 10 to 100 pmol/hr, sc continuous administration through osmotic pumps measured up to 1 week by RIA; type: functional, organism-based
In short: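 Peptide in 50% DMSO was diluted in distilled water to 10, 30 or 100 μM pump solutions, giving 10–100 pmol/h by subcutaneous ALZET osmotic pump in male Crl:CD(SD) rats (n = 5). Vehicle served as control. Plasma testosterone was measured by RIA after 1 or 4 weeks, with values below 0.04 ng/mL set to 0.04. Results are mean ± SD of five rats, tested by one-tailed Shirley–Williams test versus vehicle.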

[8] = system: Rattus norvegicus; assay: Stimulation of LH release in Crl:CD(SD) rat assessed as LH AUC (0 to 4 hrs) at 0.01 to 1 nmol/kg, sc single dose relative to metastin; type: functional
[9] = Stability of the compound in aqueous solution assessed as residual ratio at pH 5 up to 1 week by HPLC analysis relative to initial level; type: physicochemical; in short: as §1
[10] = Volume of distribution at steady state in Sprague-Dawley rat at 1 mg/kg, iv after 24 hrs by LC-MS/MS analysis; type: ADME, organism-based; parameters: dose 1 mg/kg, route intravenous; conditions: in vivo, read-out: Vdss; in short: as §2
[11] = molecular target: T2, KiSS-1 receptor (Rattus norvegicus, UniProt Q924U1); assay: Displacement of radioligand from rat KISS1R transfected in CHO cells; type: cell-based
T2 sequence (Q924U1 whole entry): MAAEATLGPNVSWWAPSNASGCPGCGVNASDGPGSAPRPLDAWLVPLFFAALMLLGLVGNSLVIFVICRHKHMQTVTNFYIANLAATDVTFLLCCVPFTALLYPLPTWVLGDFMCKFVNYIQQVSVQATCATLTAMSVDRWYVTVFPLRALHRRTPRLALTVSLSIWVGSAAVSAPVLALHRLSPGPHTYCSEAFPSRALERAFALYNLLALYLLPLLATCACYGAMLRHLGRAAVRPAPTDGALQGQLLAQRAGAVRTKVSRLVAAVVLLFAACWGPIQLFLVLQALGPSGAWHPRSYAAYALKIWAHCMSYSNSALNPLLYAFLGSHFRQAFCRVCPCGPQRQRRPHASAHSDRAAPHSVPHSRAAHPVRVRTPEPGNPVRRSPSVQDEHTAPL

[12] = Mean residence time in Sprague-Dawley rat at 1 mg/kg, iv after 24 hrs by LC-MS/MS analysis; type: ADME, organism-based; parameters: dose 1 mg/kg, route intravenous; conditions: in vivo; in short: as §2
[13] = species: Canis familiaris; assay: Toxicity in dog; type: organism-based, Canis lupus familiaris; conditions: in vivo
[14] = molecular target: T2, KiSS-1 receptor; assay: Agonist activity at rat KISS1R transfected in CHO cells assessed as intracellular calcium flux after 24 hrs by functional FLIPR assay; type: cell-based
[15] = Tmax in Sprague-Dawley rat at 1 mg/kg, sc after 24 hrs by LC-MS/MS analysis; type: ADME, organism-based; parameters: dose 1 mg/kg, route subcutaneous; conditions: in vivo; in short: as §3
[16] = system: Rattus norvegicus; assay: Testosterone-suppressive activity in Crl:CD(SD) rat assessed as number of animal with plasma testosterone level below the limit of detection at 0.03 mol/hr, sc through osmotic pumps measured after 6 days by RIA; type: functional
[17] = Mean residence time in Sprague-Dawley rat at 1 mg/kg, sc after 24 hrs by LC-MS/MS analysis; type: ADME, organism-based; parameters: dose 1 mg/kg, route subcutaneous; conditions: in vivo; in short: as §3
[18] = Cmax in Sprague-Dawley rat at 1 mg/kg, sc after 24 hrs by LC-MS/MS analysis; type: ADME, organism-based; parameters: dose 1 mg/kg, route subcutaneous; conditions: in vivo; in short: as §3
[19] = C5min in Sprague-Dawley rat at 1 mg/kg, iv after 5 mins by LC-MS/MS analysis; conditions: in vivo, read-out: Cmin
[20] = Stability of the compound in aqueous solution assessed as residual ratio at pH 7 up to 2 weeks by HPLC analysis relative to initial level; type: physicochemical; in short: as §1
[21] = Stability of the compound in aqueous solution assessed as residual ratio at pH 3 up to 2 weeks by HPLC analysis relative to initial level; type: physicochemical; in short: as §1
[22] = AUC (0 to 24 hrs) in Sprague-Dawley rat at 1 mg/kg, sc after 24 hrs by LC-MS/MS analysis; type: ADME, organism-based; parameters: time < 24 hr, dose 1 mg/kg, route subcutaneous; conditions: plasma; in short: as §3
[23] = system: Rattus norvegicus; assay: Testosterone-suppressive activity in Crl:CD(SD) rat assessed as number of animal with plasma testosterone level below the limit of detection […], sc through osmotic pumps measured after 6 days by RIA; type: functional
[24] = system: Rattus norvegicus; assay: Testosterone-suppressive activity in Crl:CD(SD) rat assessed as number of animal with plasma testosterone level below the limit of detection at 0.05 mol/hr, sc through osmotic pumps measured after 6 days by RIA; type: functional
[25] = Stability of the compound in aqueous solution (JP1) assessed as residual ratio at pH 1.2 up to 2 weeks by HPLC analysis relative to initial level; type: physicochemical; in short: as §1
[26] = Stability of the compound in aqueous solution (JP1) assessed as residual ratio at pH 1.2 up to 1 week by HPLC analysis relative to initial level; type: physicochemical; in short: as §1
[27] = Stability of the compound in aqueous solution assessed as residual ratio at pH 7 up to 1 week by HPLC analysis relative to initial level; type: physicochemical; in short: as §1
[28] = system: Rattus norvegicus; assay: Stimulation of testosterone release in Crl:CD(SD) rat assessed as testosterone AUC (0 to 4 hrs) at 0.01 to 1 nmol/kg, sc single dose; type: functional, organism-based
[29] = species: Rattus norvegicus; assay: Toxicity in rat; type: organism-based; conditions: in vivo
[30] = AUC (0 to 24 hrs) in Sprague-Dawley rat at 1 mg/kg, iv after 24 hrs by LC-MS/MS analysis; type: ADME, organism-based; parameters: time < 24 hr, dose 1 mg/kg, route intravenous; conditions: plasma; in short: as §2

## CNC(=N)NCCC[C@H](NC(=O)[C@H](CC(C)C)NC(=O)NNC(=O)[C@H](Cc1ccccc1)NC(=O)[C@@H](NC(=O)[C@H](CC(N)=O)NC(=O)[C@@H](Cc1c[nH]c2ccccc12)NC(=O)[C@@H](Cc1ccc(O)cc1)NC(C)=O)[C@@H](C)O)C(=O)N[C@@H](Cc1c[nH]c2ccccc12)C(N)=O (Ac-[dY][dW]NTF[azaGly]L[Arg(Me)]W-NH2)
[1]
  remaining at 336 h: 93.6%
[2]
  clearance: 13.7 mL/min/kg
[3]
  remaining at 168 h: 97.7%
[4]
  EC50: 0.33 nM
[5]
  Ki: 0.036 nM
[6]
  bioavailability: 9.4%
[7]
  inhibition: Active
[8]
  fold change (FC): 100
[9]
  remaining at 168 h: 95.9%
[10]
  Vd: 0.562 L/kg
[11]
  Ki: 0.069 nM
[12]
  MRT: 41.4 min
[13]
  Activity: Non-toxic
[14]
  EC50: 1.3 nM
[15]
  Tmax: 11.4 min
[16]
  Activity: 4%
[17]
  MRT: 51.6 min
[18]
  Cmax: 100 ng/mL
[19]
  concentration at 5 min: 2510 ng/mL
[20]
  remaining at 336 h: 66.4%
[21]
  remaining at 336 h: 95.6%
[22]
  AUC(0-t) at 24 h: 115 ng·h/mL
[23]
  Activity: 0 animals
[24]
  Activity: 5%
[25]
  remaining at 336 h: 28.8%
[26]
  remaining at 168 h: 55.6%
[27]
  remaining at 168 h: 79.7%
[28]
  Activity: Active
[29]
  Activity: Non-toxic
[30]
  AUC(0-t) at 24 h: 1220 ng·h/mL
